PubChem BioAssay
The source made the active and inactive calls.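 The calls were made as follows, unless noted: active = viability at or under a set limit in both replicates, limit being median viability minus 3 SD (cut at about 48% in these data, passing the limit was not always enough); inconclusive = at or under the limit in just one replicate; inactive = at or above the limit in both replicates.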

Key:
[1] = Her2 expression decrease, cell viability multiplex – SKBR3 breast tumor cells, AlphaScreen, ATP viability, primary screen (AID 461;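 active = Her2 level under about 52% in both replicate screens, with viability over 70% of control, limit read from the data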;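 as to Her2 level: lower value means less Her2 protein in the cells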;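 as to viability: percent of carrier control wells set as 100% viability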); conditions: SKBR3 Her2 protein level, 18-24 h, measured here: SKBR3 viability, ATP luminescence, at 10 µM
[2] = target: Receptor tyrosine-protein kinase erbB-2 (Homo sapiens) (UniProt P04626); experiment: as above; conditions: 18-24 h, at 10 µM, stronger effect = lower value
Chain of Receptor tyrosine-protein kinase erbB-2 (Homo sapiens) (P04626 whole entry, looked up): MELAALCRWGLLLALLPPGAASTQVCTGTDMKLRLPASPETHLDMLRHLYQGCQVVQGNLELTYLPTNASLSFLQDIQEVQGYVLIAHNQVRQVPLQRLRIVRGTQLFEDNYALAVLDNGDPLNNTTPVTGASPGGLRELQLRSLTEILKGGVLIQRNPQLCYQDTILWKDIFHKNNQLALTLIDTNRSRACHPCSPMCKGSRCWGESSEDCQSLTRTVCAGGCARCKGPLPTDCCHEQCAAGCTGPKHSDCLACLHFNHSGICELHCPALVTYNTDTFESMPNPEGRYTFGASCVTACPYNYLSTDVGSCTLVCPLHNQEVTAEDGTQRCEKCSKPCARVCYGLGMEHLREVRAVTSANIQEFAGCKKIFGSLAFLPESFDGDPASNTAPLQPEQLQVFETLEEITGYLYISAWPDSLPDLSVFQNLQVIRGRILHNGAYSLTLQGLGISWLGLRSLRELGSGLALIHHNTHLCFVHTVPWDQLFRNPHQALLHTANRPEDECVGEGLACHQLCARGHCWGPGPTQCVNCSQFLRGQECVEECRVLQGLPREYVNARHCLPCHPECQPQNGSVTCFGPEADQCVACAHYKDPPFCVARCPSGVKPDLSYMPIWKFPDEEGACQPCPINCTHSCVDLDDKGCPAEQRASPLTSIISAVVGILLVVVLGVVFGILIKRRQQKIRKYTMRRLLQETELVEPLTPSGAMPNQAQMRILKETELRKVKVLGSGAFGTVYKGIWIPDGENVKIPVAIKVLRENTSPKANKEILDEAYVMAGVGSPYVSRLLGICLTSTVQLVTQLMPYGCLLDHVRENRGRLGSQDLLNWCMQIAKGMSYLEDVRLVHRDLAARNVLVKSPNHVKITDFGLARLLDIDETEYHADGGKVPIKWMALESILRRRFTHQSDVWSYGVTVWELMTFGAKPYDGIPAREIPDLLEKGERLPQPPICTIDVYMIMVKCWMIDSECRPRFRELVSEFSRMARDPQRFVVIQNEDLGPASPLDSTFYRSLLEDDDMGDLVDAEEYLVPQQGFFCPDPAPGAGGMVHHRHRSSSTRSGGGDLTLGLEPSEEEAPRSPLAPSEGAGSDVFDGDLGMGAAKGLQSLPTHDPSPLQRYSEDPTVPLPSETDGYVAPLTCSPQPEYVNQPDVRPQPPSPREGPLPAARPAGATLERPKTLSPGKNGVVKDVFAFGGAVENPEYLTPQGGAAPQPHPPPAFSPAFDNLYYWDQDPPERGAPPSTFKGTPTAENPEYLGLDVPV

[3] = reduced viability of SK-BR-3 breast cancer cells – cell-based, 24 h, human, pilot screen (AID 572;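 active = viability at or below 10% of carrier control in both of two separate runs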;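 also: compound exposure lasted between 18 and 24 h rather than exactly 24 h; 100% = carrier-treated control wells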); conditions: SK-BR-3 viability, CellTiter-Glo luminescence, at 10 µM, stronger effect = lower value
[4] = HUVEC growth inhibition – cell-based, human, primary screen (AID 575;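 active = viability at or below 30% in both replicate assays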;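 also: 100% = median of untreated cell wells with 0.1% DMSO on each plate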); conditions: HUVEC proliferation, CellTiter-Glo luminescence, 72 h; at 10 µM; stronger effect = lower value
Procedure, shortened: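 Test system: HUVEC primary cells. Quantity: 1250 endothelial cells in each well. Dosing: single-point 10 µM, DMSO 0.1% final. Incubation: 72 h treatment at 37 °C. Measured by: CTG luminescence. Control set: DMSO cell controls and MePR drug controls. Plate: collagen-coated 384-well format.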

[5] = H69AR cell proliferation blockers – human, duplicate replicates, primary screen (AID 580); conditions: H69AR lung tumor cells viability, ATP luminescence, 72 h; at 10 µM; stronger effect = lower value;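 also: 100% = mean luminescence of untreated wells and 0% = no signal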
[6] = MRP1 drug-resistance reversers in H69AR cells – cell-based, doxorubicin co-treatment, pilot screen (AID 601;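 active = viability loss from added drug above about 55%, and viability with drug at most 40%, in both replicates, limit read from the data, passing the limit was not always enough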); conditions: CellTiter-Glo, 72 h, at 10 µM; for differential viability (reversal): stronger effect = higher value
[7] = yeast transport mutant growth inhibition pilot in 384-well plates, post-Golgi transport modulator project (AID 636; in the data active = inhibition above about 31%); conditions: absorbance 615 nm, about 18 h, stronger effect = higher value
[8] = growth suppression of yeast trafficking mutant, preliminary HTS, modulators of trafficking downstream of Golgi apparatus project, 1536-format plate, OD 615 nm (AID 637; in the data active = inhibition above about 30%); conditions: yeast transport mutant growth, absorbance 615 nm, 18 h; stronger effect = higher value
[9] = H69AR cells + 2 uM doxorubicin, measured here: viability with 2 uM doxorubicin, stronger effect = lower value
[10] = H69AR cells, compound alone cytotoxicity

SMILES	viability [1]	Her2 level [2]	viability [3]	viability [4]	viability [5]	differential viability (reversal) ([6]; H69AR cells + 2 uM doxorubicin)	viability [6, 9]	viability [6, 10]	inhibition [7]	inhibition [8]
CC1CCN(CCn2c(=S)[nH]c3ncccc3c2=O)CC1	98.5%	95% (inactive)	98.5% (inactive)	78.6% (inactive)	104% (inactive)	9.6% (inactive)	93.9%	104%	-2.89% (inactive)	0.83% (inactive)
Cc1ccccc1NS(=O)(=O)c1cc(S(C)(=O)=O)ccc1Cl	96%	98.5% (inactive)	96% (inactive)	110% (inactive)	94.4% (inactive)	3.12% (inactive)	91.3%	94.4%	-2.4% (inactive)	-4.29% (inactive)
Cc1cc(NCCN2CCCCC2)n2c(nc3ccccc32)c1C#N	87.5%	65.5% (inactive)	87.5% (inactive)	96.2% (inactive)	85.1% (inactive)	-7.47% (inactive)	92.6%	85.1%	-5.6% (inactive)	4.1% (inactive)
COCCCNC(=O)CCc1nc(-c2ccccc2Cl)no1	102%	95% (inactive)	102% (inactive)	103% (inactive)	93.3% (inactive)	-0.855% (inactive)	94.1%	93.3%	0.39% (inactive)	6.39% (inactive)
CCOC(=O)c1[nH]cc(-c2ccccc2)c1N1CCOCC1	92.5%	89.5% (inactive)	92.5% (inactive)	98% (inactive)	94.7% (inactive)	9.26% (inactive)	85.5%	94.7%	-2.5% (inactive)	0.55% (inactive)
COc1ccc(CN2CC(C(=O)NCc3ccccn3)CC2=O)cc1 (stereo not given)	92.5%	104% (inactive)	92.5% (inactive)	101% (inactive)	105% (inactive)	9.59% (inactive)	95.1%	105%	-5% (inactive)	-4.03% (inactive)
COc1ccc(-c2nnc3ccc(SC(C(C)=O)C(C)=O)nn23)cc1OC	90%	86.5% (inactive)	90% (inactive)	87.8% (inactive)	82.9% (inactive)	4.92% (inactive)	78%	82.9%	-6.62% (inactive)	6.17% (inactive)
CC(=O)Nc1ccc(S(=O)(=O)N2CCC(c3nc4ccccc4[nH]3)CC2)cc1	93%	81.5% (inactive)	93% (inactive)	78.9% (inactive)	93.6% (inactive)	9.73% (inactive)	83.9%	93.6%	-3.78% (inactive)	0% (inactive)
COC(=O)c1sccc1NC(=O)c1csc(C)c1	87%	20% (active)	87% (inactive)	60.8% (inactive)	69.1% (inactive)	2.06% (inactive)	67.1%	69.1%	-3.64% (inactive)	-0.66% (inactive)
O=S(=O)(NC1CCCC1)c1ccc(S(=O)(=O)N2CCc3ccccc32)cc1	99.5%	94.5% (inactive)	99.5% (inactive)	66.1% (inactive)	71.5% (inactive)	1.97% (inactive)	69.6%	71.5%	-4.94% (inactive)	-12.4% (inactive)
COc1ccc(CCn2c(NCCCN3CCOCC3)nc3c2c(=O)[nH]c(=O)n3C)cc1	84.5%	86% (inactive)	84.5% (inactive)	76.6% (inactive)	87.3% (inactive)	0.365% (inactive)	86.9%	87.3%	4.13% (inactive)	30.3% (active)
OC(COc1ccccc1)CN1C2=NCCCN2c2ccccc21 (stereo not given)	80.5%	79.5% (inactive)	80.5% (inactive)	97.4% (inactive)	92.6% (inactive)	7.67% (inactive)	85%	92.6%	-4.93% (inactive)	3.11% (inactive)
O=C(Nc1ccc(N2CCOCC2)cc1)c1cccc(S(=O)(=O)N2CCCC2)c1	88.5%	85% (inactive)	88.5% (inactive)	96.8% (inactive)	98.4% (inactive)	5.26% (inactive)	93.1%	98.4%	-5% (inactive)	-2% (inactive)
Cc1ccc(OCCC(=O)OCC(=O)C(C)(C)C)cc1	81.5%	92.5% (inactive)	81.5% (inactive)	94.2% (inactive)	92.8% (inactive)	7.79% (inactive)	85%	92.8%	0.26% (inactive)	-3.67% (inactive)
COc1ccccc1OC(=O)c1ccc2nsnc2c1	110%	89% (inactive)	110% (inactive)	91.8% (inactive)	100% (inactive)	11.6% (inactive)	88.4%	100%	-8.16% (inactive)	-6.55% (inactive)
CCOCCCNC(=O)C1CCN(S(=O)(=O)N(CC(C)C)CC(C)C)CC1	121%	100% (inactive)	121% (inactive)	97.9% (inactive)	111% (inactive)	24% (inactive)	87.3%	111%	-4.13% (inactive)	2.1% (inactive)

SMILES	viability [1]	Her2 level [2]	viability [3]	viability [4]	viability [5]	differential viability (reversal) ([6]; H69AR cells + 2 uM doxorubicin)	viability [6, 9]	viability [6, 10]	inhibition [7]	inhibition [8]
c1ccc(N2CCN(Cc3ccnc4ccccc34)CC2)cc1	98%	81.5% (inactive)	98% (inactive)	71.2% (inactive)	72.4% (inactive)	-21.1% (inactive)	93.5%	72.4%	-6.22% (inactive)	-0.82% (inactive)
Cc1ccc(OCC(=O)NCCN2CCCC2)cc1	97.5%	84.5% (inactive)	97.5% (inactive)	86% (inactive)	95.9% (inactive)	9.56% (inactive)	86.4%	95.9%	-6.8% (inactive)	2.3% (inactive)
CC(C)(C)c1ccc(C(=O)Nc2cnccn2)cc1	79.5%	114% (inactive)	79.5% (inactive)	98.1% (inactive)	100% (inactive)	18.8% (inactive)	81.5%	100%	-4.87% (inactive)	0.67% (inactive)
Cc1ccc(C(=O)CC2(O)C(=O)N(CN3CCOCC3)c3ccccc32)cc1 (stereo not given)	100%	90.5% (inactive)	100% (inactive)	85.9% (inactive)	94.6% (inactive)	-5.11% (inactive)	99.7%	94.6%	-3.55% (inactive)	-4.83% (inactive)
CCn1c(SCC(=O)N2CCOCC2)nc2c(c1=O)SC(C)C2 (stereo not given)	95%	112% (inactive)	95% (inactive)	97.3% (inactive)	88% (inactive)	6.23% (inactive)	81.7%	88%	-7.53% (inactive)	-4.92% (inactive)
COc1ccc2[nH]c(=O)c(CN(CCO)S(=O)(=O)c3ccc4c(c3)OCCO4)cc2c1	85%	97.5% (inactive)	85% (inactive)	99.8% (inactive)	94% (inactive)	6.97% (inactive)	87%	94%	-5.07% (inactive)	-2.3% (inactive)
Cn1c(=O)oc2cc(S(=O)(=O)NCCC(=O)N3CCc4ccccc4C3)ccc21	102%	87.5% (inactive)	102% (inactive)	96.6% (inactive)	99.3% (inactive)	7.68% (inactive)	91.6%	99.3%	-8.36% (inactive)	6.19% (inactive)
COc1ccc2ccccc2c1CN1CCN(C)CC1	97%	94.5% (inactive)	97% (inactive)	75.1% (inactive)	104% (inactive)	7.19% (inactive)	96.6%	104%	1.43% (inactive)	-0.66% (inactive)
O=C(Nc1nnc(COc2ccc(F)cc2)s1)c1cccs1	107%	88.5% (inactive)	107% (inactive)	60% (inactive)	106% (inactive)	21.3% (inactive)	84.9%	106%	-6.93% (inactive)	-0.48% (inactive)
Cc1cc(C)c2c(n1)sc1c(N3CCOCC3)ncnc12	91%	90% (inactive)	91% (inactive)	25.4% (active)	76.6% (inactive)	0.885% (inactive)	75.7%	76.6%	-6.35% (inactive)	0.67% (inactive)
CCOc1cc(C(=O)N(C)c2ccccc2)cc(OCC)c1OCC	108%	131% (inactive)	108% (inactive)	96.4% (inactive)	89.2% (inactive)	-1.49% (inactive)	90.7%	89.2%	-5.64% (inactive)	-11.3% (inactive)
CCOC(=O)C1CCCN(C(=O)c2ccc(CS(=O)(=O)Cc3ccccc3C)o2)C1 (stereo not given)	94.5%	97.5% (inactive)	94.5% (inactive)	84.4% (inactive)	96.2% (inactive)	9.89% (inactive)	86.3%	96.2%	-0.39% (inactive)	-8.23% (inactive)
CCOc1ccc(CNC(=O)C2CCCN(S(C)(=O)=O)C2)cc1OC (stereo not given)	77%	133% (inactive)	77% (inactive)	102% (inactive)	98.8% (inactive)	7.88% (inactive)	90.9%	98.8%	-1.67% (inactive)	0.17% (inactive)
CCN(CC)S(=O)(=O)c1ccc(NC(=O)CN(c2cccc(F)c2)S(C)(=O)=O)cc1	96%	84.5% (inactive)	96% (inactive)	88.7% (inactive)	92.5% (inactive)	-3.88% (inactive)	96.3%	92.5%	-4.29% (inactive)	-0.33% (inactive)
COCCNC(=O)C(c1ccc(C)o1)N(Cc1ccc(OC)cc1)C(=O)Cn1nnc2ccccc21 (stereo not given)	102%	98% (inactive)	102% (inactive)	102% (inactive)	97.8% (inactive)	-6.28% (inactive)	104%	97.8%	-0.53% (inactive)	-0.82% (inactive)
